Experimental data reported in ChEMBL document CHEMBL3860031, “Design, synthesis and antitrypanosomal activity of some nitrofurazone 1,2,4-triazolic bioisosteric analogues” (Eur J Med Chem, 2016).

Tests used:
[1] = Cytotoxicity against non-infected human U2OS cells assessed as decrease in number of cells after 96 hrs by Draq5 staining-based high content screening assay; type: toxicity, cell-based
In short: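 Separate plate with non-infected U2OS cells (700/well, DMEM + 10% FBS) and compounds in 15-point 2-fold dilutions, top 200 µM, 1% DMSO final. After 96 h, fixed with 4% paraformaldehyde, stained with 5 µM Draq5, cells counted by imaging. CC50 from sigmoidal variable-slope curve fitting.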

[2] = Selectivity index, ratio of CC50 for human U2OS cells infected with amastigote stage of Trypanosoma cruzi Y to EC50 for amastigote stage of Trypanosoma cruzi Y; type: toxicity, cell-based; settings: U2OS cells infected with Trypanosoma cruzi Y amastigotes, read-out: Ratio CC50/EC50
In short: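 S.I. = CC50/EC50 from the infected U2OS high-content assay. When CC50 could not be calculated, S.I. = highest tested concentration/EC50.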

[3] = tested on: Trypanosoma cruzi; experiment: Antitrypanosomal activity against amastigote stage of Trypanosoma cruzi Y infected in human U2OS cells after 96 hrs by Draq5 staining-based high content screening assay; type: functional, cell-based
In short: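 U2OS cells (700/well, high glucose DMEM + 10% heat-inactivated FBS) seeded and incubated 24 h at 37 °C/5% CO2. Infected next day with 2800 Y strain trypomastigotes from LLC-MK2 cultures in low glucose DMEM + 2% FBS. Compounds added on day 3 as 15-point 2-fold dilutions, 1% DMSO final, top 200 µM. After 96 h, fixed in 4% paraformaldehyde, 5 µM Draq5 stain, imaged. Infection ratio normalized to infected/uninfected DMSO controls. EC50 from sigmoidal variable-slope fit. Duplicate wells, three independent experiments.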

[4] = Cytotoxicity against human U2OS cells infected with amastigote stage of Trypanosoma cruzi Y assessed as decrease in number of cells after 96 hrs by Draq5 staining-based high content screening assay; type: toxicity, cell-based; settings: U2OS cells infected with Trypanosoma cruzi Y amastigotes
In short: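 Run on the same infected U2OS plates as the antiparasitic read (700 cells/well, 2800 Y strain trypomastigotes, compounds from day 3, 15-point 2-fold dilutions, top 200 µM, 1% DMSO final). Cells fixed after 96 h with 4% paraformaldehyde and stained with 5 µM Draq5. Total cell count compared with DMSO-treated infected controls. CC50 = concentration giving 50% cell number, from sigmoidal variable-slope fit. Three independent experiments.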

| EC50 [3] [µM] | Structure (SMILES) | Activity [1] | selectivity ratio [2] | Emax [3] [%] | CC50 at 96 h [4] [µM] |
| --- | --- | --- | --- | --- | --- |
| 144 | O=C(Cn1cncn1)c1ccc(F)cc1F | Non-Toxic | > 1.4 | 68.7 | – |
| 5.53 | O=C(Cn1cnc([N+](=O)[O-])n1)c1ccc(F)cc1F | Non-Toxic | > 36 | 87 | – |
| 101 | NC(=O)NN=C(Cn1cnc([N+](=O)[O-])n1)c1ccc(F)cc1F | Non-Toxic | > 2 | 95.2 | – |
| 63.1 | NC(=O)NN=C(Cn1cncn1)c1ccc(F)cc1F | Non-Toxic | > 3.1 | 96.6 | – |
| 21.6 | NC(=S)NN=C(Cn1cnc([N+](=O)[O-])n1)c1ccc(F)cc1F | Non-Toxic | > 9.27 | 92.8 | – |
| 15.4 | NC(=S)NN=C(Cn1cncn1)c1ccc(F)cc1F | Non-Toxic | > 13 | 95.2 | – |
| 3.96 | O=C(Cn1ccnc1[N+](=O)[O-])NCc1ccccc1 [BENZNIDAZOLE] | – | > 101 | 104 | – |
| 0.34 | CC1CS(=O)(=O)CCN1/N=C/c1ccc([N+](=O)[O-])o1 (stereo unspecified) [NIFURTIMOX] | – | 78.9 | 102 | 26.8 |
